The source made the active and inactive calls. The rule behind the calls is not given here.
What was measured:
[1] = system: Echinococcus multilocularis; assay: Antiparasitic activity against Echinococcus multilocularis protoscolex at 5 uM after 5 days by trypan blue staining; format: functional, organism-based
How it was run: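 Protoscoleces of the Nemuro strain, freed of host material, kept in long-term maintenance medium in six-well plates at about 500 protoscoleces/ml, with half the medium replaced twice weekly. Compound added to the medium at 5 or 50 μM; the vehicle control was 0.5% (vol/vol) DMSO. Run in triplicate. Viability was scored microscopically on >170 protoscoleces per well by motility and trypan blue exclusion.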

[2] = Inhibition of NADH fumarate reductase in Echinococcus multilocularis protoscolece
How it was run: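 Enriched mitochondrial fraction from Nemuro-strain protoscoleces, 80 μg protein/ml, in 30 mM potassium phosphate pH 7.4 with 1 mM MgCl2 at 25°C. Made anaerobic over 3 min with glucose oxidase, catalase and 10 mM β-D-glucose. NADH (100 μM) oxidation followed at 340 nm after starting with 5 mM fumarate. IC50 determined.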

[3] = system: Echinococcus multilocularis; assay: Antiparasitic activity against Echinococcus multilocularis protoscolex assessed as reduction of parasite viability at 50 uM by trypan blue staining; format: functional, organism-based
[4] = system: Echinococcus multilocularis; assay: Antiparasitic activity against Echinococcus multilocularis protoscolex assessed dead parasite at 50 uM after 5 days by trypan blue staining; format: functional, organism-based
[5] = Inhibition of bovine heart mitochondrial NADH oxidase

SMILES	Activity [1]	IC50 [2]	further results
CC(=O)Oc1ccccc1C(=O)Nc1ncc([N+](=O)[O-])s1	inactive	–	–
CC(C)(C)c1ccc(CCNc2ncnc3ccc(N)cc23)cc1	–	2.1 nM	–
CC(C)Oc1cccc2c(NCCc3ccc(C(C)(C)C)cc3)ncnc12	–	910 nM	–
CC(C)(C)c1ccc(CCNc2ncnc3cc(N)ccc23)cc1	–	62 nM	–
c1ccc2ncncc2c1 [QUINAZOLINE]	–	2.3 nM	–
COc1cccc2c(NCCc3ccc(C(C)(C)C)cc3)ncnc12	–	48 nM	–
C=C(C)[C@H]1Cc2c(ccc3c2O[C@@H]2COc4cc(OC)c(OC)cc4[C@@H]2C3=O)O1	Active	–	–
C=CC(=O)Nc1ccc2ncnc(NCCc3ccc(C(C)(C)C)cc3)c2c1	–	16 nM	–
CCOc1cccc2c(NCCc3ccc(C(C)(C)C)cc3)ncnc12	–	4100 nM	–
CC(C)(C)c1ccc(CCNc2ncnc3c(O)cccc23)cc1	inactive	71 nM	Activity [3]: Active; Activity [4]: Active; IC50 [5]: 230 nM

From ChEMBL document CHEMBL1151456, “Anaerobic NADH-fumarate reductase system is predominant in the respiratory chain of Echinococcus multilocularis, providing a novel target for the chemotherapy of alveolar echinococcosis” (Antimicrob Agents Chemother, 2008)
